# Experimental data: ChEMBL document CHEMBL1770131, “Radiosynthesis and preliminary evaluation of 4-[18F]fluoro-N-[4-[6-(isopropylamino)pyrimidin-4-yl]-1,3-thiazol-2-yl]-N-methylbenzamide as a new positron emission tomography ligand for metabotropic glutamate receptor subtype 1” (Bioorg Med Chem Lett, 2011)
# Active and inactive are the calls of the source. The rule behind the calls is not given here.
# Tests used:
# Details in all cases: 1 M, tested as the 18F-labelled form
# [1] = target: Metabotropic glutamate receptor 1 (Rattus norvegicus) (UniProt P23385); assay: Binding affinity to mGluR1 in rat striatum at 1 MBq/ml after 30 mins by autoradiography; type: tissue-based
# Method in brief: (§1)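 Rat brain sections pre-incubated 3 × 5 min at room temperature in Tris-HCl (50 mM, pH 7.4, 1.2 mM MgCl2, 2 mM CaCl2). Then incubated 30 min at room temperature in fresh buffer with radioligand (1 MBq/mL; in saline with 5% ethanol and Tween80), with or without 1 µM unlabeled ligand, JNJ16259685 or MPEP. Washed 3 × 5 min in cold buffer, dipped in cold water, air-dried, exposed to imaging plate.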
# [2] = target: Metabotropic glutamate receptor 1 (Rattus norvegicus) (UniProt P23385); assay: Binding affinity to mGluR1 in rat thalamus at 1 MBq/ml after 30 mins by autoradiography; type: tissue-based; method in brief: as §1
# [3] = target: Metabotropic glutamate receptor 1 (Rattus norvegicus) (UniProt P23385); assay: Binding affinity to mGluR1 in rat striatum at 1 MBq/ml after 30 mins by autoradiography in presence of 1 uM non-radiolabeled compound; type: tissue-based; method in brief: as §1
# [4] = target: Metabotropic glutamate receptor 1 (Rattus norvegicus) (UniProt P23385); assay: Binding affinity to mGluR1 in rat striatum at 1 MBq/ml after 30 mins by autoradiography in presence of 1 uM of mGluR1 antagonist JNJ16259685; type: tissue-based; method in brief: as §1
# [5] = target: Metabotropic glutamate receptor 1 (Rattus norvegicus) (UniProt P23385); assay: Binding affinity to mGluR1 in rat whole brain at 1 MBq/ml after 30 mins by autoradiography in presence of 1 uM non-radiolabeled compound; method in brief: as §1
# [6] = target: Metabotropic glutamate receptor 1 (Rattus norvegicus) (UniProt P23385); assay: Binding affinity to mGluR1 in rat striatum at 1 MBq/ml after 30 mins by autoradiography in presence of 1 uM of mGluR5 antagonist MPEP; type: tissue-based; method in brief: as §1
# [7] = target: Metabotropic glutamate receptor 1 (Rattus norvegicus) (UniProt P23385); assay: Binding affinity to mGluR1 in rat cerebellum at 1 MBq/ml after 30 mins by autoradiography in presence of 1 uM of mGluR1 antagonist JNJ16259685; type: tissue-based; method in brief: as §1
# [8] = target: Metabotropic glutamate receptor 1 (Rattus norvegicus) (UniProt P23385); assay: Binding affinity to mGluR1 in rat cerebral cortex at 1 MBq/ml after 30 mins by autoradiography; type: tissue-based; method in brief: as §1
# [9] = target: Metabotropic glutamate receptor 1 (Rattus norvegicus) (UniProt P23385); assay: Binding affinity to mGluR1 in rat pons-medulla at 1 MBq/ml after 30 mins by autoradiography in presence of 1 uM non-radiolabeled compound; method in brief: as §1
# [10] = target: Metabotropic glutamate receptor 1 (Rattus norvegicus) (UniProt P23385); assay: Binding affinity to mGluR1 in rat cerebellum at 1 MBq/ml after 30 mins by autoradiography in presence of 1 uM of mGluR5 antagonist MPEP; type: tissue-based; method in brief: as §1
# [11] = target: Metabotropic glutamate receptor 1 (Rattus norvegicus) (UniProt P23385); assay: Binding affinity to mGluR1 in rat hippocampus at 1 MBq/ml after 30 mins by autoradiography; type: tissue-based; method in brief: as §1
# [12] = target: Metabotropic glutamate receptor 1 (Rattus norvegicus) (UniProt P23385); assay: Binding affinity to mGluR1 in rat pons-medulla at 1 MBq/ml after 30 mins by autoradiography in presence of 1 uM of mGluR1 antagonist JNJ16259685; method in brief: as §1
# [13] = target: Metabotropic glutamate receptor 1 (Rattus norvegicus) (UniProt P23385); assay: Binding affinity to mGluR1 in rat thalamus at 1 MBq/ml after 30 mins by autoradiography in presence of 1 uM non-radiolabeled compound; type: tissue-based; method in brief: as §1
# [14] = target: Metabotropic glutamate receptor 1 (Rattus norvegicus) (UniProt P23385); assay: Binding affinity to mGluR1 in rat cerebral cortex at 1 MBq/ml after 30 mins by autoradiography in presence of 1 uM non-radiolabeled compound; type: tissue-based; method in brief: as §1
# [15] = target: Metabotropic glutamate receptor 1 (Rattus norvegicus) (UniProt P23385); assay: Binding affinity to mGluR1 in rat pons-medulla at 1 MBq/ml after 30 mins by autoradiography in presence of 1 uM of mGluR5 antagonist MPEP; method in brief: as §1
# [16] = target: Metabotropic glutamate receptor 1 (Rattus norvegicus) (UniProt P23385); assay: Binding affinity to mGluR1 in rat cerebellum at 1 MBq/ml after 30 mins by autoradiography in presence of 1 uM non-radiolabeled compound; type: tissue-based; method in brief: as §1
# [17] = target: Metabotropic glutamate receptor 1 (Rattus norvegicus) (UniProt P23385); assay: Binding affinity to mGluR1 in rat hippocampus at 1 MBq/ml after 30 mins by autoradiography in presence of 1 uM of mGluR5 antagonist MPEP; type: tissue-based; method in brief: as §1
# [18] = target: Metabotropic glutamate receptor 1 (Rattus norvegicus) (UniProt P23385); assay: Binding affinity to mGluR1 in rat cerebellum at 1 MBq/ml after 30 mins by autoradiography; type: tissue-based; method in brief: as §1
# [19] = target: Metabotropic glutamate receptor 1 (Rattus norvegicus) (UniProt P23385); assay: Binding affinity to mGluR1 in rat pons-medulla at 1 MBq/ml after 30 mins by autoradiography; method in brief: as §1
# [20] = target: Metabotropic glutamate receptor 1 (Rattus norvegicus) (UniProt P23385); assay: Binding affinity to mGluR1 in rat cerebral cortex at 1 MBq/ml after 30 mins by autoradiography in presence of 1 uM of mGluR5 antagonist MPEP; type: tissue-based; method in brief: as §1
# [21] = target: Metabotropic glutamate receptor 1 (Rattus norvegicus) (UniProt P23385); assay: Binding affinity to mGluR1 in rat thalamus at 1 MBq/ml after 30 mins by autoradiography in presence of 1 uM of mGluR5 antagonist MPEP; type: tissue-based; method in brief: as §1
# [22] = target: Metabotropic glutamate receptor 1 (Rattus norvegicus) (UniProt P23385); assay: Binding affinity to mGluR1 in rat cerebral cortex at 1 MBq/ml after 30 mins by autoradiography in presence of 1 uM of mGluR1 antagonist JNJ16259685; type: tissue-based; method in brief: as §1
# [23] = target: Metabotropic glutamate receptor 1 (Rattus norvegicus) (UniProt P23385); assay: Binding affinity to mGluR1 in rat thalamus at 1 MBq/ml after 30 mins by autoradiography in presence of 1 uM of mGluR1 antagonist JNJ16259685; type: tissue-based; method in brief: as §1
# [24] = target: Metabotropic glutamate receptor 1 (Rattus norvegicus) (UniProt P23385); assay: Binding affinity to mGluR1 in rat hippocampus at 1 MBq/ml after 30 mins by autoradiography in presence of 1 uM of mGluR1 antagonist JNJ16259685; type: tissue-based; method in brief: as §1
# [25] = target: Metabotropic glutamate receptor 1 (Rattus norvegicus) (UniProt P23385); assay: Binding affinity to mGluR1 in rat hippocampus at 1 MBq/ml after 30 mins by autoradiography in presence of 1 uM non-radiolabeled compound; type: tissue-based; method in brief: as §1
# [26] = target: Metabotropic glutamate receptor 1 (Rattus norvegicus) (UniProt P23385); assay: Binding affinity to mGluR1 in rat whole brain at 1 MBq/ml after 30 mins by autoradiography in presence of 1 uM of mGluR1 antagonist JNJ16259685; method in brief: as §1
# Chain of Metabotropic glutamate receptor 1 (Rattus norvegicus) (P23385 19-1199 limits assumed): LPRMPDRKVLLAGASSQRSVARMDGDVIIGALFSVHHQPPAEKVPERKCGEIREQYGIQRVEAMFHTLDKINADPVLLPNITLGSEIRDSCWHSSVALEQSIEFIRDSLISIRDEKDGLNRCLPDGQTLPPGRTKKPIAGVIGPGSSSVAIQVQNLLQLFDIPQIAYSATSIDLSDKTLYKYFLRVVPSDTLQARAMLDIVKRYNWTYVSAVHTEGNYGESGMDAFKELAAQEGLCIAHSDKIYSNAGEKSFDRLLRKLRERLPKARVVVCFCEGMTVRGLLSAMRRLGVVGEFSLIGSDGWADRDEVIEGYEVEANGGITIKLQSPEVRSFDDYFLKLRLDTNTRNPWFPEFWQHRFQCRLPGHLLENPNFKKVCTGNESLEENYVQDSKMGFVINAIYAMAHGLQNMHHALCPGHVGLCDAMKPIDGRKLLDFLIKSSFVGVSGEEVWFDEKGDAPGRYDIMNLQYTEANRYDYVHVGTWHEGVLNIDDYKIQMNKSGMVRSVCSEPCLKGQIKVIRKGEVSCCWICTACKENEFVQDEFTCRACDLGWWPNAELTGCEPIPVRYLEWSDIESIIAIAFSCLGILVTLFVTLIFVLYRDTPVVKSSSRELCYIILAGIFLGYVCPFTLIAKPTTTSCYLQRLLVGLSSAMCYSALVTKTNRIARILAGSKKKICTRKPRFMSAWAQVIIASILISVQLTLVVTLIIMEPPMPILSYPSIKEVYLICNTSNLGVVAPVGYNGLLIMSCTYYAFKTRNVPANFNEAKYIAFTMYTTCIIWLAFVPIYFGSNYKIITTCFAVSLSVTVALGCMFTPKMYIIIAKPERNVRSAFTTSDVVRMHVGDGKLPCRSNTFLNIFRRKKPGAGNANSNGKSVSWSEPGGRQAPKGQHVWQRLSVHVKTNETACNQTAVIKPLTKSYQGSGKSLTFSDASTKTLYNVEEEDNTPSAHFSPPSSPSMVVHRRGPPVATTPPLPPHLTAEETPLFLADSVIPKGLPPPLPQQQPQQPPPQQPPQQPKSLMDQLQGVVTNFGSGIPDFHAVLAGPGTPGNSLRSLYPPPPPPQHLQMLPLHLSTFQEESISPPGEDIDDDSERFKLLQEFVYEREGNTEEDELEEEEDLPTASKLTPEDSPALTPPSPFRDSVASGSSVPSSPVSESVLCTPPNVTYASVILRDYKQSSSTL
smiles,measurement,setting,value
CC(C)Nc1cc(-c2csc(N(C)C(=O)c3ccc(F)cc3)n2)ncn1,Activity,[1],568 PSL/mm2
same,Activity,[2],739 PSL/mm2
same,Activity,[3],inactive
same,Activity,[4],inactive
same,Activity,[5],6.9 PSL/mm2
same,Activity,[6],497 PSL/mm2
same,Activity,[7],inactive
same,Activity,[8],375 PSL/mm2
same,Activity,[9],inactive
same,Activity,[10],683 PSL/mm2
same,Activity,[11],680 PSL/mm2
same,Activity,[12],inactive
same,Activity,[13],inactive
same,Activity,[14],inactive
same,Activity,[15],181 PSL/mm2
same,Activity,[16],inactive
same,Activity,[17],602 PSL/mm2
same,Activity,[18],719 PSL/mm2
same,Activity,[19],222 PSL/mm2
same,Activity,[20],316 PSL/mm2
same,Activity,[21],618 PSL/mm2
same,Activity,[22],inactive
same,Activity,[23],inactive
same,Activity,[24],inactive
same,Activity,[25],inactive
same,Activity,[26],6.7 PSL/mm2
